# Screening data as filed in PubChem BioAssay.
# PPC-1+TRAIL kill: kills PPC-1 cancer cells in the presence of TRAIL; PPC-1 cells + TRAIL, ATPLite viability luminescence; 0.41% of 220,000 active; AID 1443; cell killing (% activity), % at 4 µM or 5 µM;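 active means cell killing above 50% in the first pass at 4 µM, then a duplicate retest at 5 µM averaging 50% or more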;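 further: plate controls were cells with TRAIL plus DMSO for no effect and medium-only wells lacking cells for full effect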
# FLuc stim CS: firefly luciferase counter-screen for stimulation assays; 200,000 tested, under 10 active; ATPlite luciferase biochemical, luminescence, 10 min; 0 = ATP-free wells, 1 = DMSO control; AID 1027; activation factor at 10 µM; P08659;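 active means luciferase activation factor, scaled between plate controls, of at least 2 with compound at 10 µM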
# Target sequence (P08659 whole entry, looked up): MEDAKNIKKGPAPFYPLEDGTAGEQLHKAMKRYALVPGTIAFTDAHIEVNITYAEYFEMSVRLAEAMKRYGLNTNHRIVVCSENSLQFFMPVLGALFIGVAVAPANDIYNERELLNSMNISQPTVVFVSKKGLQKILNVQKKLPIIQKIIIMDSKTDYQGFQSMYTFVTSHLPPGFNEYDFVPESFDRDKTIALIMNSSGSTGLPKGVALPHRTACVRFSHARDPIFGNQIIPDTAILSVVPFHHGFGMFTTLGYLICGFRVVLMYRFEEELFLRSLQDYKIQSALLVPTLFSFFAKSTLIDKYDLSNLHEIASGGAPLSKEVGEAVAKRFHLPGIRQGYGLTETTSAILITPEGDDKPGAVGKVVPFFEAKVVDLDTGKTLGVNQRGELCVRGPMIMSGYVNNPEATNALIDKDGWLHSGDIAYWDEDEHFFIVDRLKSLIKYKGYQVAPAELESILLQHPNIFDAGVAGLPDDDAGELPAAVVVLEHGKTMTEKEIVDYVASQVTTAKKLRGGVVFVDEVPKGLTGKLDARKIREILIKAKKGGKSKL
#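 test system = cell-free luciferase reagent | medium = PBS as buffer for the ATP substrate | dosing = test compounds dosed from 2 mM stocks in 100% DMSO | incubation = 10 min at ambient temperature | detection = luminescence measurement of luciferase light output | benchmarks = low control with PBS replacing ATP, high control enzyme plus ATP without compound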
# FLuc inh counter: Photinus pyralis luciferase inhibition counter-screen; P08659; ATPLite firefly luciferase biochemical luminescence, 10 min; inhibition, % at 10 µM; 1.5% of 200,000 active; AID 1006;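 active means inhibition above about 50% when tested at 10 µM, limit read from the data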
# TRAIL sens C8: sensitizes caspase-8 expressing cells to TRAIL | NB7+C8 cells + TRAIL, ATPlite viability luminescence | 1% of 360,000 active | inhibition (viability loss, TRAIL sensitization), % at 10 µM | AID 624354;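 active means compounds causing at least 50% loss of cell viability in the single-dose screen, relative to plate controls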
# PPC1 cytotox: kills PPC-1 cells | PPC-1 viability, ATPlite luminescence, overnight | 50% of 1,200 active | shares compounds with PPC-1+TRAIL kill | cytotoxicity, % at 5 µM | AID 1447;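 active means reconfirmed compounds whose average cytotoxicity reaches 50% or more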;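 further: 0% = DMSO-treated cells and 100% = wells holding medium but no cells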
# * hit, by the source's call; x = no result given. Most compounds without a hit are left out; they make up all but 1.6% or so of the library.
SMILES,PPC-1+TRAIL kill,FLuc stim CS,FLuc inh counter,TRAIL sens C8,PPC1 cytotox
CC(C)C(=O)Nc1cccc(-c2nc3ccccc3c(=O)o2)c1,34.8,0.9,5.6,19.0,x
COc1cccc(-c2nnc(Nc3nc4c(F)cccc4s3)o2)c1,44.2,0.1,87.8*,71.0*,48.4
C=Cc1ccc(Cn2c(C)c(C(=O)NCCC#N)sc2=O)cc1,x,x,x,12.2,x
C=CCN(C(=O)c1ccc2snnc2c1)c1ccccc1,x,x,x,-12.5,x
CCOc1ccc2nc(NC(=O)c3ccccn3)sc2c1,84.5*,x,x,82.3*,80.8*
O=C(O)c1cc(/C=C/c2ccc(N3CCOCC3)cc2)nc2ccccc12,89.6*,0,97.0*,87.2*,91.2*
O=C(Nc1ccc(F)cc1)c1nn(-c2ccccc2)c(=O)cc1Cl,5.2,1.1,-7.0,-11.5,0.4
CC(C)(C)OC(=O)C[C@H]1C/C=C\C[C@@H](CC(=O)NCCO)C(=O)N[C@H](Cc2ccccc2)COC1=O,x,x,x,-11.0,x
N/C(=N\OC(=O)c1ccc(Cl)cc1Cl)c1ccccc1,65.3*,0.1,94.9*,93.9*,61.7*
Cc1ccc(-n2c(CNc3ccc(F)cc3)nnc2SCC(=O)O)cc1,0.2,1,-4.0,7.2,x
CCN(CC)S(=O)(=O)c1cccc(C(=O)Nc2ccccc2C(=O)N2CCOCC2)c1,5.2,1,2.7,-8.7,-4.2
COc1ccc(C(C#N)=Cc2cccc(OC)c2OC)cc1,x,x,x,18.5,x
C=CCNCc1cccn1-c1sc2c(c1C#N)CCCC2,-3.1,1,2.1,11.8,7.7
CC(=O)NC(C)(c1ccccc1)c1nc(-c2csc3ccccc23)cs1 (configuration not stated),x,x,x,5.6,x
CCOc1ccc(-c2nc3ccccc3c(=O)o2)cc1,54.4*,0.3,67.9*,68.0*,56.4*
O=C(C1CCCO1)N(c1cccc(Cl)c1)C1C=CS(=O)(=O)C1 (configuration not stated),3.9,1,-2.4,-6.5,12.1
Cc1cccc(C(=O)n2c(=S)nc3cc(C)ccn32)c1,77.8*,x,x,81.6*,79.4*
O=C(OCc1cc(=O)n2ccsc2n1)c1ccccc1NCCO,x,x,x,-4.2,x
Cc1cccc(NS(=O)(=O)c2cc(C(=O)N3CCc4ccccc4C3)ccc2Cl)c1C,3.0,1.1,-9.3,2.5,3.3
C[C@H](NC(=O)c1ncn2c1C(=O)NC[C@@H]2C)c1ccccc1,x,x,x,-8.9,x
CCc1ccc(C(=O)Nc2nnn(CC)n2)cc1,63.4*,0.1,86.7*,65.5*,56.9*
O=C(CSc1nnc(-c2ccccc2Cl)o1)Nc1ccccn1,63.2*,1,-0.5,52.2*,64.8*
O=C1/C(=C/c2ccc(N3CCOCC3)o2)SC(=Nc2ccccc2)N1CCc1c[nH]c2ccccc12,-11.6,1,-4.8,33.8,-5.9
O=S(=O)(c1cccc(F)c1)N1CCCN(c2ccc(C(F)(F)F)cn2)CC1,18.6,x,x,6.3,x
COc1ccc(Cn2cc(CN3CC(N4CCN(C5CCN(C)CC5)CC4)CS3(=O)=O)nn2)cc1 (configuration not stated),x,x,x,-3.6,x
SMILES,PPC-1+TRAIL kill,FLuc stim CS,FLuc inh counter,TRAIL sens C8,PPC1 cytotox
COc1ccc(CN(CC(=O)NCc2ccccc2)C(=O)CCC(=O)Nc2ccccn2)cc1,x,x,x,-3.6,x
COc1ccc(N(C(=O)c2snc(C(N)=O)c2N)C(C(=O)NC2CCCCC2)c2ccc(C)o2)cc1 (configuration not stated),x,x,x,8.3,x
CCOc1ccc(C(=O)Nc2cc(C)on2)cc1,47.0,0.3,73.7*,63.7*,50.5*
CC(C)(C)NC(=O)CSc1ncccc1-c1nc2ccccc2[nH]1,x,x,x,7.1,x
Nc1ccc(-c2nc3cc(N)ccc3o2)cc1,x,x,x,47.8,x
CC(C)CC(=O)NC(c1cccs1)c1ccc2cccnc2c1O (configuration not stated),x,1,-3.6,36.4,x
CC(C)N(C)C1CCN(C(=O)Nc2ccc(Cl)c(Cl)c2)CC1,0.6,1,-2.8,3.3,2.8
Cc1nc2cc(-c3ccccc3)sc2c(=O)n1N,65.3*,0.1,88.8*,75.7*,63.7*
COc1ccc(/C=N/n2c(C)nc3ccccc3c2=O)cc1OC,x,x,x,15.5,x
CSc1cc(C)n(-c2ccccc2)c(=S)c1C(C)=O,-5.0,1.1,-6.1,19.6,-6.0
CSc1ccc(/C=C/C(=O)Nc2ccccc2)cc1,64.2*,0.2,82.9*,58.1*,66.4*
Cc1ccc(CSc2sc(C(=O)c3ccccc3)c(N)c2C#N)cc1,-0.6,1.1,-8.7,-5.1,x
CC(NC(=O)c1ccccc1)C(=O)OCC(=O)c1c(N)n(C)c(=O)n(C)c1=O (configuration not stated),x,x,x,-11.9,x
Cc1cc(C)c(NC(=S)NC(=O)c2ccccc2)cc1C,x,x,x,7.4,x
CS/C(Nc1cc(Cl)ccc1Cl)=C(/C#N)C(=O)c1ccco1,21.1,x,x,76.3*,22.6
O=C1NC[C@H](CCCCN2CCN(Cc3ccccc3)C(=O)C2=O)N(CC2CCCCC2)C1=O,x,x,x,-4.7,x
COc1ccc2[nH]c3nc(SC(C)C)nnc3c2c1,57.9*,0.4,63.1*,63.4*,55.8*
Cc1ccc(-c2sc(C(=O)NN)c(C)c2C#N)cc1,73.1*,x,x,34.4,76.0*
O=C(N/N=C/c1cccc(Br)c1)C1CC(=O)N(c2ccccc2)C1 (configuration not stated),x,x,x,6.9,x
COc1ccc(CNC(=O)O[C@H]2CN(C(=O)OC(C)C)N(C(=O)OC(C)C)[C@@H]3CN(S(=O)(=O)c4ccc(C)cc4)C[C@]23O)cc1OC,x,x,x,1.4,x
CC(C)NC(=O)C1CCCN(S(=O)(=O)c2cccs2)C1 (configuration not stated),9.0,1,2.0,-11.4,1.4
CC1(C(=O)NS(=O)(=O)c2ccc(Cl)cc2)CCN1C(=O)CCc1ccccc1 (configuration not stated),x,x,x,-2.4,x
O=C(/C=C/c1ccccc1)Nc1cc(NC(=O)/C=C/c2ccccc2)cc(C(=O)O)c1,x,x,x,-2.1,x
N/C(=N\OCc1ccc([N+](=O)[O-])cc1)c1ccccn1,85.7*,0,95.8*,x,85.0*
COC(=O)C1=C(N)Oc2cc(C)n(CCCn3ccnc3)c(=O)c2C1c1cccc(Cl)c1 (configuration not stated),6.8,1,-0.3,-6.6,-1.3
SMILES,PPC-1+TRAIL kill,FLuc stim CS,FLuc inh counter,TRAIL sens C8,PPC1 cytotox
Cn1c(NC(=O)c2ccco2)c(-c2ccccc2)c(=O)c2ccccc21,8.0,1.1,-5.7,-21.1,-11.9
CC(C)(C)C(=O)N1CCc2cc(-c3csc(N)n3)ccc21,82.5*,0,96.0*,86.5*,83.1*
O=C(CN1CCC(NC(=O)c2ccccc2F)CC1)Nc1ccc2c(c1)OCCO2,9.4,1,4.4,-5.0,-8.9
C[C@@H](CO)NC(=O)c1ccc2c3n(nc2c1)-c1ccccc1CO3,88.7*,x,x,90.8*,90.9*
CCOC(=O)N1CCN(C(=O)CCCn2c(=S)[nH]c3ccccc3c2=O)CC1,15.9,1,1.2,8.4,x
CCc1noc(C)c1C(=O)OCC(=O)Nc1cccc(C)c1,x,x,x,-0.4,x
O=C(c1ncc[nH]1)c1ccccc1C(=O)N1CCOCC1,6.2,1,-0.9,-14.6,5.3
